According to ChEMBL document CHEMBL1123677, “Structure-activity studies of 5-[[4-(4,5-dihydro-2-oxazolyl) phenoxy]alkyl]-3-methylisoxazoles: inhibitors of picornavirus uncoating” (J Med Chem, 1987):
In brackets after ≈: the same amount, converted by molar mass. Activity calls are given as the source filed them. The calls are words filed in the database; no cut-off is given here.

Legend:
rhinovirus B86 = test: Tested for antirhinoviral activity against the rhinovirus serotype 86; assay type: functional; settings: Rhinovirus B
Summary of the method: (§1)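 Selected compounds were tested across a 15-serotype rhinovirus panel: the five secondary serotypes plus 10 more. An MIC was recorded for each serotype. MIC80, the concentration inhibiting 80% of serotypes tested, was also derived from this panel.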

rhinovirus A21 = test: Tested for antirhinoviral activity against the rhinovirus serotype 21; assay type: functional; settings: Rhinovirus A; summary of the method: as §1
rhinovirus A41 = test: Tested for antirhinoviral activity against the rhinovirus serotype 41; assay type: functional; settings: Rhinovirus A; summary of the method: as §1
rhinovirus B14 = test: Tested for antirhinoviral activity against the rhinovirus serotype 14; assay type: functional, human rhinovirus type 14; settings: Rhinovirus B; summary of the method: as §1
rhinovirus A1B = test: Tested for antirhinoviral activity against the rhinovirus serotype 1B; assay type: functional, human rhinovirus type 1b; settings: Rhinovirus A; summary of the method: as §1
Human rhinovirus 1A = test: Tested for antirhinoviral activity against the rhinovirus serotype 1A; assay type: functional; summary of the method: as §1
rhinovirus A15 = test: Tested for antirhinoviral activity against the rhinovirus serotype 15; assay type: functional; settings: Rhinovirus A; summary of the method: as §1
rhinovirus A50 = test: Tested for antirhinoviral activity against the rhinovirus serotype 50; assay type: functional; settings: Rhinovirus A; summary of the method: as §1
rhinovirus A89 = test: Tested for antirhinoviral activity against the rhinovirus serotype 89; assay type: functional, human rhinovirus type 89; settings: Rhinovirus A; summary of the method: as §1
rhinovirus A2 [1] = test: Tested for antirhinoviral activity against the rhinovirus serotype 2; assay type: functional, human rhinovirus type 2; settings: Rhinovirus A; summary of the method: as §1
rhinovirus A2 [2] = test: Antirhinovirus activity was assessed and the maximum testable concentration that causes no apparent effects on the cell monolayers was determined against HRV-2 virus in vitro.; assay type: functional, human rhinovirus type 2
rhinovirus A2 [3] = test: Antiviral activity determined by ability to inhibit the HRV-2( human rhinovirus type -2) virus by plaque reduction assay in vitro; assay type: functional; settings: Rhinovirus A
Summary of the method: (§2)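 Plaque reduction assay against human rhinovirus type 2 (HRV-2), following an earlier reported method. The value is the MIC, the minimum inhibitory concentration.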

rhinovirus A67 = test: Tested for antirhinoviral activity against the rhinovirus serotype 67; assay type: functional; settings: Rhinovirus A; summary of the method: as §1
Human rhinovirus sp. = test: Mean of MIC's was determined for the five types of virus like HRV-2, HRV-1A,HRV-22,HRV-41 and HRV-50; assay type: functional
Summary of the method: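 MIC measured by plaque reduction against HRV-2 first. The value is the mean of the MICs across these five serotypes.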

rhinovirus A22 = test: Tested for antirhinoviral activity against the rhinovirus serotype 22; assay type: functional; settings: Rhinovirus A; summary of the method: as §1
rhinovirus A30 = test: Tested for antirhinoviral activity against the rhinovirus serotype 30; assay type: functional; settings: Rhinovirus A; summary of the method: as §1
rhinovirus A25 [4] = test: Tested for antirhinoviral activity against the rhinovirus serotype 25; assay type: functional; settings: Rhinovirus A; summary of the method: as §1
[5] = tested on: human rhinovirus (15-serotype panel); test: Antirhinovirus activity was determined by the ability to inhibit the growth of 80% of a panel of 15 human rhinovirus serotypes
rhinovirus B6 = test: Tested for antirhinoviral activity against the rhinovirus serotype 6; assay type: functional; settings: Rhinovirus B; summary of the method: as §1
[6] = Partition coefficient (logP); assay type: physicochemical; settings: octanol/water
rhinovirus A2 [7] = test: Antirhinovirus activity was determined by the ability to inhibit the HRV-2 (human rhinovirus type -2) virus by plaque reduction assay in vitro; assay type: functional; settings: Rhinovirus A; summary of the method: as §2
rhinovirus A25 [8] = test: Tested for antirhinoviral activity against the rhinovirus serotype 25; IA is inactive; assay type: functional, organism-based; summary of the method: as §1

SMILES: Cc1cc(CCCCCOc2ccc(C3=NCCO3)cc2Cl)on1
- MIC (rhinovirus B86): 0.9 µM (≈ 0.314 µg/mL)
- MIC (rhinovirus A21): 0.07 µM (≈ 0.0244 µg/mL)
- MIC (rhinovirus A41): 3.5 µM (≈ 1.22 µg/mL)
- MIC (rhinovirus B14): 2.4 µM (≈ 0.837 µg/mL)
- MIC (rhinovirus A1B): 0.2 µM (≈ 0.0698 µg/mL)
- MIC (Human rhinovirus 1A): 1 µM (≈ 0.349 µg/mL)
- MIC (rhinovirus A15): 0.2 µM (≈ 0.0698 µg/mL)
- MIC (rhinovirus A50): 0.2 µM (≈ 0.0698 µg/mL)
- MIC (rhinovirus A89): 0.03 µM (≈ 0.0105 µg/mL)
- MIC (rhinovirus A2 [1]): 0.06 µM (≈ 0.0209 µg/mL)
- MTL (rhinovirus A2 [2]): 8.9 µM
- MIC (rhinovirus A2 [3]): 0.06 µM (≈ 0.0209 µg/mL)
- MIC (rhinovirus A67): 0.23 µM (≈ 0.0802 µg/mL)
- MIC (Human rhinovirus sp.): 1 µM (≈ 0.349 µg/mL)
- MIC (rhinovirus A22): 0.1 µM (≈ 0.0349 µg/mL)
- MIC (rhinovirus A30): 0.07 µM (≈ 0.0244 µg/mL)
- MIC (rhinovirus A25 [4]): 2.4 µM (≈ 0.837 µg/mL)
- MIC80 [5]: 1 µM (≈ 0.349 µg/mL)
- MIC (rhinovirus B6): 0.6 µM (≈ 0.209 µg/mL)

SMILES: Cc1cc(CCCCCOc2ccc(C3=NCCO3)cc2C(C)C)on1
- MTL (rhinovirus A2 [2]): 2.2 µM
- MIC (rhinovirus A2 [3]): 0.2 µM (≈ 0.0713 µg/mL)
- MIC (Human rhinovirus sp.): > 50 µM

SMILES: Cc1cc(CCCCCOc2ccc(C3=NCCO3)cc2N)on1
- logP [6]: 2.83
- MTL (rhinovirus A2 [2]): 19 µM
- MIC (rhinovirus A2 [3]): 0.91 µM (≈ 0.3 µg/mL)
- MIC (Human rhinovirus sp.): 7 µM (≈ 2.31 µg/mL)

SMILES: C=Cc1cc(C2=NCCO2)ccc1OCCCCCc1cc(C)no1
- MIC (rhinovirus B86): 1.6 µM (≈ 0.545 µg/mL)
- MIC (rhinovirus A21): 0.09 µM (≈ 0.0306 µg/mL)
- MIC (rhinovirus A41): 1.3 µM (≈ 0.443 µg/mL)
- MIC (rhinovirus B14): 1.7 µM (≈ 0.579 µg/mL)
- MIC (rhinovirus A1B): 0.3 µM (≈ 0.102 µg/mL)
- MIC (Human rhinovirus 1A): 1.2 µM (≈ 0.409 µg/mL)
- logP [6]: 4.65
- MIC (rhinovirus A15): 0.7 µM (≈ 0.238 µg/mL)
- MIC (rhinovirus A50): 1.2 µM (≈ 0.409 µg/mL)
- MIC (rhinovirus A89): 0.1 µM (≈ 0.034 µg/mL)
- MIC (rhinovirus A2 [1]): 0.2 µM (≈ 0.0681 µg/mL)
- MTL (rhinovirus A2 [2]): 18 µM
- MIC (rhinovirus A2 [3]): 0.2 µM (≈ 0.0681 µg/mL)
- MIC (rhinovirus A67): 0.4 µM (≈ 0.136 µg/mL)
- MIC (Human rhinovirus sp.): 0.8 µM (≈ 0.272 µg/mL)
- MIC (rhinovirus A22): 0.5 µM (≈ 0.17 µg/mL)
- MIC (rhinovirus A30): 0.1 µM (≈ 0.034 µg/mL)
- MIC (rhinovirus A25 [4]): 1.7 µM (≈ 0.579 µg/mL)
- MIC80 [5]: 1.6 µM (≈ 0.545 µg/mL)
- MIC (rhinovirus B6): 2.4 µM (≈ 0.817 µg/mL)

SMILES: Cc1cc(CCCCCOc2ccc(C3=NCCO3)cc2C)on1
- MIC (rhinovirus B86): 0.6 µM (≈ 0.197 µg/mL)
- MIC (rhinovirus A21): 0.06 µM (≈ 0.0197 µg/mL)
- MIC (rhinovirus A41): 4.3 µM (≈ 1.41 µg/mL)
- MIC (rhinovirus B14): 0.6 µM (≈ 0.197 µg/mL)
- MIC (rhinovirus A1B): 0.3 µM (≈ 0.0985 µg/mL)
- MIC (rhinovirus A2 [7]): 0.1 µM (≈ 0.0328 µg/mL)
- MIC (Human rhinovirus 1A): 2 µM (≈ 0.657 µg/mL)
- logP [6]: 4.4
- MIC (rhinovirus A15): 0.2 µM (≈ 0.0657 µg/mL)
- MIC (rhinovirus A50): 0.3 µM (≈ 0.0985 µg/mL)
- MIC (rhinovirus A89): 0.06 µM (≈ 0.0197 µg/mL)
- MIC (rhinovirus A2 [1]): 0.09 µM (≈ 0.0296 µg/mL)
- MTL (rhinovirus A2 [2]): 19 µM
- MIC (rhinovirus A67): 0.2 µM (≈ 0.0657 µg/mL)
- MIC (Human rhinovirus sp.): 1.4 µM (≈ 0.46 µg/mL)
- MIC (rhinovirus A22): 0.2 µM (≈ 0.0657 µg/mL)
- MIC (rhinovirus A30): 0.05 µM (≈ 0.0164 µg/mL)
- MIC (rhinovirus A25 [4]): 6.7 µM (≈ 2.2 µg/mL)
- MIC80 [5]: 0.6 µM (≈ 0.197 µg/mL)
- MIC (rhinovirus B6): 0.6 µM (≈ 0.197 µg/mL)

SMILES: Cc1cc(CCCCOc2ccc(C3=NCCO3)cc2Cl)on1
- MTL (rhinovirus A2 [2]): 9.3 µM
- MIC (rhinovirus A2 [3]): 0.2 µM (≈ 0.067 µg/mL)
- MIC (Human rhinovirus sp.): 1 µM (≈ 0.335 µg/mL)
- MIC80 [5]: 3.6 µM (≈ 1.21 µg/mL)

SMILES: COc1cc(C2=NCCO2)ccc1OCCCCCc1cc(C)no1
- MIC (rhinovirus B86): 1.9 µM (≈ 0.654 µg/mL)
- MIC (rhinovirus A21): 0.2 µM (≈ 0.0689 µg/mL)
- MIC (rhinovirus A41): 14 µM (≈ 4.82 µg/mL)
- MIC (rhinovirus B14): 1.7 µM (≈ 0.585 µg/mL)
- MIC (rhinovirus A1B): 1.8 µM (≈ 0.62 µg/mL)
- MIC (Human rhinovirus 1A): 6.7 µM (≈ 2.31 µg/mL)
- logP [6]: 3.44
- MIC (rhinovirus A15): 0.6 µM (≈ 0.207 µg/mL)
- MIC (rhinovirus A50): 0.4 µM (≈ 0.138 µg/mL)
- MIC (rhinovirus A89): 0.7 µM (≈ 0.241 µg/mL)
- MIC (rhinovirus A2 [1]): 0.3 µM (≈ 0.103 µg/mL)
- MTL (rhinovirus A2 [2]): 37 µM
- MIC (rhinovirus A2 [3]): 0.3 µM (≈ 0.103 µg/mL)
- MIC (rhinovirus A67): 1 µM (≈ 0.344 µg/mL)
- MIC (Human rhinovirus sp.): 4.5 µM (≈ 1.55 µg/mL)
- MIC (rhinovirus A22): 0.8 µM (≈ 0.276 µg/mL)
- MIC (rhinovirus A30): 0.2 µM (≈ 0.0689 µg/mL)
- IA (rhinovirus A25 [8]): inactive
- MIC80 [5]: 1.9 µM (≈ 0.654 µg/mL)
- MIC (rhinovirus B6): 1 µM (≈ 0.344 µg/mL)
